PvdQ acylase – P. aeruginosa PvdQ acylase inhibitors, primary screen, biochemical, fluorescence, plate reader and imaging, single point. inhibition, % at 10 µM. 0.063% of 340,000 active. purified PvdQ acylase. PvdQ acylase [Pseudomonas aeruginosa LESB58]; in the data active means inhibition above about 30%, passing the limit was not always enough;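 further: 0% = vehicle neutral wells and 100% = reference inhibitor wells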
HKDC1 inhibitor – HKDC1 hexokinase inhibitors, primary screen, biochemical, fluorescence, uHTS; Q2TB90; recombinant HKDC1, G6PDH/diaphorase resazurin coupled fluorescence; inhibition, % at 20 µM; 0.16% of 340,000 active;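 active means inhibition above about 35% when tested at 20 µM, limit read from the data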;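 further: plate controls were DMSO wells with enzyme for no effect and DMSO wells lacking enzyme for full effect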
Target sequence (Q2TB90 whole entry, looked up): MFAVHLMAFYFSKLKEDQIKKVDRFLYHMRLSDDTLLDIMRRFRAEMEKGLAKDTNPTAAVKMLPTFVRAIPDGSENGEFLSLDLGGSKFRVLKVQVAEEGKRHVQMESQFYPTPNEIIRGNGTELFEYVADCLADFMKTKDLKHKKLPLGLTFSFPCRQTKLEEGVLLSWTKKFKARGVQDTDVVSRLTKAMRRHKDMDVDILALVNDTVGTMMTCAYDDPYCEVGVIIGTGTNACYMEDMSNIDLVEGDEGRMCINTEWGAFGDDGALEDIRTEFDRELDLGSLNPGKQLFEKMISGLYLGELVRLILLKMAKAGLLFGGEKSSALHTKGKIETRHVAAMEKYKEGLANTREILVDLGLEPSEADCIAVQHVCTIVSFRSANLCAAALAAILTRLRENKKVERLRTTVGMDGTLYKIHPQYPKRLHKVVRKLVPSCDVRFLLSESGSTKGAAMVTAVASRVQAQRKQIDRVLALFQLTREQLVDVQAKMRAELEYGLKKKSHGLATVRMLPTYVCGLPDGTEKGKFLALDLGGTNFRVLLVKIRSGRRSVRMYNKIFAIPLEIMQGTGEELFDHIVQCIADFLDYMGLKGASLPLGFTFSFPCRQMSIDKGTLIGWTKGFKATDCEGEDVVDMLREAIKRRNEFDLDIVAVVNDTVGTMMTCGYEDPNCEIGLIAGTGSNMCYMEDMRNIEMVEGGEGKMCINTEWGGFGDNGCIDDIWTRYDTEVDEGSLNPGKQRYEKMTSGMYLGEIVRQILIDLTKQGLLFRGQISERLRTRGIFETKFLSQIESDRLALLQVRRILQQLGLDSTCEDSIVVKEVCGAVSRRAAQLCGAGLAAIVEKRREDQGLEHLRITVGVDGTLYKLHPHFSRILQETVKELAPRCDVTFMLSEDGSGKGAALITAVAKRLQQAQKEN
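Assay system: recombinant HKDC1 hexokinase; detection: coupled resazurin fluorescence, excitation 525 nm, emission 613 nm; benchmarks: DMSO-plus-enzyme-mix negative control, buffer-substituted positive control; compound dosing: single 20 µM dose; schedule: 90 min at room temperature in dark; also added: glucose plus 1 mM ATP as hexokinase substrates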
beta cell repl – inducers of MIN6 beta-cell proliferation, primary screen, ATP luminescence, uHTS | MIN6 cells proliferation, ATPlite luminescence, 48 h; cells starved in 0.2% serum; 100% = growth in 10% serum | proliferation, % at 10 µM | 0.29% of 330,000 active | AID 2380, 2010;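 active means compounds whose signal lies at least 3.5 SD above the mean of all wells on their plate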;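 further: 0% = DMSO-treated cells in low-serum medium and 100% = 10% serum control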
IMP-1 inhibitor – IMP-1 metallo-beta-lactamase inhibitors, primary screen, biochemical, epi-absorbance readout, Pseudomonas aeruginosa enzyme; 0.45% of 290,000 active; metallo-beta-lactamase IMP-1 (Pseudomonas aeruginosa); inhibition, % at 5.6 µM; AID 1556, 2009; purified IMP-1, nitrocefin hydrolysis, epi-absorbance fluorescence;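 active means inhibition above the mean plus 3 SD of all compounds in the same screening run, cut at about 4.5% in these data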;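 further: 0% = IMP-1 with DMSO and 100% = DMSO wells lacking enzyme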
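Test system: recombinant IMP-1 enzyme, purified / Medium: HEPES buffer pH 7.1 with ZnSO4 and Brij 35 / Doses: single dose, 5.6 µM / Times: 25 °C, 15 min preincubation, 25 min reaction / Detection: Epi-absorbance via hydrolysed-nitrocefin quenching of white-plate fluorescence, 480/530 nm, EDTA stop / Evaluation: percent inhibition from optical density relative to buffer-blank wells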
ATG4B inhibitor – ATG4B protease inhibitors, primary screen, biochemical, fluorescence, uHTS; Cysteine protease ATG4B (Homo sapiens), Q9Y4P1; 0.51% of 340,000 active; ATG4B cleavage of LC3-PLA2, NBD-HPC fluorescence, 1 h; inhibition, % at 8.33 µM; in the data active means inhibition above about 40%
VIM-2 inhibitor – VIM-2 metallo-beta-lactamase inhibitors, primary screen, biochemical, epi-absorbance readout, Pseudomonas aeruginosa enzyme; purified VIM-2, nitrocefin hydrolysis, epi-absorbance fluorescence; inhibition, % at 5.6 µM; 0.89% of 290,000 active; AID 1527, 2009;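 active means inhibition above the mean of all tested compounds plus 3 SD, cutoff set per screening run, cut at about 7.5% in these data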;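 further: red hydrolysis product quenches plate fluorescence so inhibitors raise well fluorescence; 0% = enzyme with DMSO and 100% = DMSO without enzyme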
* = called active by the depositor; / = not tested or not shown; ! = not confirmed by another sample. This is a sample that favours compounds with a hit; in the whole collection about 2% have one here.

SMILES | PvdQ acylase | HKDC1 inhibitor | beta cell repl | IMP-1 inhibitor | ATG4B inhibitor | VIM-2 inhibitor
COc1ccc(S(=O)(=O)N2CCOCC2)cc1NC(=O)Cc1ccccc1Cl | -18.4 | -1.5 | 0.0 | -4.0 | 18.2 | -1.1
CCOC(=O)C1CCN(C(=O)c2ccc3c(=O)n4nc(Nc5cc(C)ccc5C)sc4nc3c2)CC1 | 4.1 | 2.8 | -5.9 | -1.3 | 7.7 | -2.2
CCOc1ccc(N2CSC(=S)N(c3ccc(OCC)cc3)C2)cc1 | -11.6 | -1.3 | -3.5 | 4.7* | 0.7 | -2.4
CC1=C(C(=O)Nc2ccccc2C)C(c2ccccc2)NC(=O)N1 (stereo not drawn) | -16.1 | -2.0 | -2.4 | 4.5* | -11.7 | -0.1
CC(C)(C)C(=O)NC(=S)Nc1ccccc1C(=O)Nc1ccccc1 | -7.5 | -7.6 | 2.2 | 17.2* | -7.1 | -1.0
CCN(CC)C(=O)COc1ccc2c3c(c(=O)oc2c1C)CCCC3 | -1.2 | -4.5 | -2.1 | -0.4 | -6.6 | 8.0*
O=C(Nc1nnc(SCC(=O)N2CCCCC2)s1)c1ccccc1F | -12.4 | -3.8 | -5.6 | 0.7 | -7.2 | 9.2*
Cc1cc(C2C(=O)CC(=O)CC2c2ccccc2)on1 (stereo not drawn) | -14.8 | -3.6 | -1.1 | 7.7* | -1.9 | 3.2
S=c1[nH]c2ccccc2n2cccc12 | -15.0 | -3.7 | -2.2 | -3.0 | -2.9 | 8.7*
CC(C)C(=O)Nc1nnc(CSCc2ccccc2F)s1 | -13.9 | -0.8 | -3.1 | -0.7 | -10.1 | 10.3*
O=C(Cc1cc(=O)[nH][nH]1)N/N=C/c1c(Cl)cccc1Cl | 3.3 | 0.3 | 0.4 | 7.5*! | 22.2 | 1.8
CC(CN1CCCC1)OC(=O)c1ccc(Br)cc1 (stereo not drawn) | -20.3 | 3.3 | -4.1 | -1.2 | -1.6 | -1.0
O=C1c2ccccc2S(=O)(=O)N1CC1CC(c2ccccc2Cl)=NO1 (stereo not drawn) | -11.9 | -13.1 | 0.0 | -1.3 | 15.5 | -1.6
Cc1c(OCC(=O)N2CCC(C(=O)O)CC2)ccc2c3c(c(=O)oc12)CCC3 | -12.0 | -5.2 | -0.6 | -3.0 | -20.8 | 9.9*
O=C1C(=O)N(Cc2ccncc2)C(c2ccccc2F)/C1=C(\O)c1ccc2c(c1)OCCO2 (stereo not drawn) | -6.1 | 6.5 | 0.9 | -4.1 | 1.8 | 10.8*
O=C(CSc1nc2c(c(=O)n1-c1ccc(Br)cc1)SCC2)Nc1nccs1 | 19.3 | -3.1 | -3.1 | -2.8 | 57.2* | -2.5
COC(=O)c1ccccc1NC(=S)NC(=O)COc1ccccc1Cl | -17.4 | -0.3 | 0.3 | -5.4 | 14.5 | -4.1
CCOc1cc(S(=O)(=O)NCc2ccncc2)ccc1Cl | -13.6 | 11.8 | -5.6 | -0.5 | 1.3 | -1.2
COc1ccc(Cc2nnc(NC(=O)c3ccccc3Cl)s2)cc1OC | -13.9 | 2.4 | -2.4 | -2.4 | -0.5 | -1.9
C=CCSc1nnc(-c2cc3c(-c4ccccc4)nn(C)c3s2)n1C | -5.5 | 28.0 | -2.8 | -0.2 | -28.6 | 9.5*
CSc1nsc2nc(=O)c(/C=C3\C=Nc4ccccc43)c(N)n12 | -12.6 | 5.9 | -1.5 | -0.5 | -2.3 | -0.7
COc1ccc(NC(C)=O)cc1CNC(=O)CN1CCOCC1 | 6.0 | 1.1 | -0.6 | -2.5 | -6.5 | -1.8
Cc1sc2ncn(CCn3cnc4sc(C)c(C)c4c3=O)c(=O)c2c1C | 1.9 | -6.6 | -2.0 | 0.1 | -7.4 | -0.1
COc1cccc(NC(=O)CN(C)CC(=O)Nc2ccc(Cl)cc2[N+](=O)[O-])c1 | -15.4 | 3.8 | 0.4 | -5.2 | -14.6 | -2.1
COC(C[C@H](O)[C@H](C)[C@@H](O)COCc1ccccc1)OC | 2.2 | 0.9 | 3.8 | / | 5.3 | /
Cc1nc2oc3c(NCC4CCCO4)ncnc3c2c2c1COC(C)(C)C2 (stereo not drawn) | -4.3 | 17.7 | -0.9 | -2.5 | -2.5 | 0.4

Screening results (PubChem BioAssay)
